These results are taken from ChEMBL document CHEMBL4350976, “Sequence modification of heptapeptide selected by phage display as homing device for HT-29 colon cancer cells to improve the anti-tumour activity of drug delivery systems” (Eur J Med Chem, 2019).

The test system of data set [1] is NCI-H1650. Nature of the data set: Potency index, ratio of compound IC50 to Daunomycin IC50 for human NCI-H1650 cells preincubated for 24 hrs under serum free condition followed by compound washout and further incubation for 48 hrs in presence of serum by MTT assay. Format: functional. Background: Formazan colour is commonly taken as a measure of viable cells.
Data set [2] relates to HT-29. In words: Potency index, ratio of compound IC50 to Daunomycin IC50 for human HT-29 cells preincubated for 24 hrs under serum free condition followed by compound washout and further incubation for 48 hrs in presence of serum by MTT assay. Format: functional.
The subject of data set [3] is HT-29. In words: Antitumor activity against human HT-29 cells xenografted in SCID mouse assessed as decrease in number of Ki-67 positive cells measured as proliferation index at 38.3 mg/kg, ip administered thrice in first week (on days 13, 16, 20, 23 and 27) and twice in second week starting from 13 days post inoculation measured at day 30 post inoculation by KI-67-staining based light microscopic analysis (reference value: 100%). More on the design: scale not given: the % may be the effect or the level left. Format: functional. In outline: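 Tumours from the SCID HT-29 orthotopic study were formalin-fixed and paraffin-embedded, cut at 2 µm, and given citrate pH 6 retrieval at 98 °C for 40 min. They were stained with anti-human Ki-67 (1:40, 1 h RT), then a biotinylated link, HRP polymer and AEC. Ki-67+ cells were counted in 5 fields per tumour at 40× magnification. The proliferation index is the % positive cells.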
(In xenograft studies the graft and the host belong to different species.)

Data set [4] in a line: Potency index, ratio of compound IC50 to Daunomycin IC50 for human PE/CA-PJ15 cells preincubated for 24 hrs under serum free condition followed by compound washout and further incubation for 48 hrs in presence of serum by MTT assay. The data set is classed as functional.
Data set [5] in a line: Drug metabolism in rat liver lysosomes homogenate assessed as increase in Dau = Aoa-Leu-OH metabolite formation at 0.05 ug/ul after 1 hr by LC-MS analysis. The data set is classed as ADME, subcellular, Lysosome. As to conditions: tissue homogenate; call rule not given here. In a few lines: (§1)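 Conjugates and rat liver lysosomal homogenate were each used at 0.05 µg/µL. Samples were taken at 0, 1, 3, 6 and 24 h. Metabolites were identified by LC-MS on a C18 column with a formic acid/acetonitrile gradient.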

In data set [6] the test system is CT26.WT. In words: Cytostatic activity against mouse CT26.WT cells preincubated for 24 hrs under serum free condition followed by compound washout and further incubation for 48 hrs in presence of serum by MTT assay. The data set is classed as functional, cell-based. In a few lines:
(§2)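 Cells were grown at 37 °C in 5% CO2 in medium with 10% heat-inactivated FBS (20% for OVCAR-3) plus penicillin/streptomycin. The medium was RPMI-1640 for most lines, DMEM for U-87 MG and MRC-5, and IMDM for PE/CA-PJ lines. Seeding was 3×10^3–10×10^3 cells per well. Cells had 24 h compound exposure, a wash, and 48 h further culture. Read-out was MTT, normalized to untreated cells and fitted by nonlinear regression for IC50.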

The nature of data set [7]: Cytostatic activity against human PECAPJ41 cells preincubated for 24 hrs under serum free condition followed by compound washout and further incubation for 48 hrs in presence of serum by MTT assay. Format: functional, cell-based. In outline:
as §2

Data set [8] concerns MCF7. In words: Cytostatic activity against human MCF7 cells preincubated for 24 hrs under serum free condition followed by compound washout and further incubation for 48 hrs in presence of serum by MTT assay. The data set is classed as functional, cell-based. In outline:
as §2

Data set [9] has as its system NCI-H1650. In words: Cytostatic activity against human NCI-H1650 cells preincubated for 24 hrs under serum free condition followed by compound washout and further incubation for 48 hrs in presence of serum by MTT assay. The data set is classed as functional, cell-based. In a few lines: as §2
Data set [10] in a line: Toxicity in SCID mouse xenografted with human HT-29 cells assessed as animal death at 38.3 mg/kg, ip administered thrice in first week and twice in second week (on days 13, 16, 20, 23 and 27) starting from 13 days post inoculation measured upto 30 days post inoculation. Format: organism-based. As to conditions: in vivo. In outline: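 Female SCID mice (6–8 weeks, 22–27 g) with orthotopic HT-29 colon tumours. Conjugates given i.p. in distilled water for injection at 10 mg/kg Dau content (36.6 or 38.3 mg/kg conjugate) on days 13, 16, 20, 23 and 27, 8 mice/group. Study ended day 30; deaths and body weight recorded against a solvent-treated control group.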

Data set [11] has as its system NCI-H1975. Nature of the data set: Potency index, ratio of compound IC50 to Daunomycin IC50 for human NCI-H1975 cells preincubated for 24 hrs under serum free condition followed by compound washout and further incubation for 48 hrs in presence of serum by MTT assay. The data set is classed as functional.
The nature of data set [12]: Stability in serum free medium at 30 uM incubated for 3 hrs by LC/MS analysis. In a few lines:
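Conjugates (30 μM) were incubated at 37 °C in serum-free medium. Samples were taken at 0 and 3 h, quenched with acetic acid, lyophilised, desalted on C18 spin columns and analysed by LC-MS.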

Data set [13] relates to 4T1. In words: Potency index, ratio of compound IC50 to Daunomycin IC50 for mouse 4T1 cells preincubated for 24 hrs under serum free condition followed by compound washout and further incubation for 48 hrs in presence of serum by MTT assay. Format: functional.
The nature of data set [14]: Drug metabolism in rat liver lysosomes homogenate assessed as Dau-containing metabolite formation at 0.05 ug/ul after 24 hrs by LC-MS analysis. The data set is classed as ADME, subcellular, Lysosome. As to conditions: tissue homogenate. In a few lines: as §1
The subject of data set [15] is HT-29. Nature of the data set: Antitumor activity against human HT-29 cells xenografted in SCID mouse assessed as tumor growth inhibition by measuring decrease in tumor weight at 38.3 mg/kg, ip administered thrice in first week and twice in second week (on days 13, 16, 20, 23 and 27) starting from 13 days post inoculation measured at day 30 post inoculation relative to control. Format: functional. As to conditions: HT-29, ip. In outline: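 Orthotopic HT-29 tumours in female SCID mice aged 6–8 weeks (22–27 g), 8 per group. Conjugates were given i.p. in water for injection at 10 mg/kg Dau content on days 13, 16, 20, 23 and 27. The study ended on day 30. Tumours were weighed against solvent controls, and livers were weighed as a toxicity read-out.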

In data set [16] the test system is OVCAR-3. In words: Cytostatic activity against human OVCAR3 cells preincubated for 24 hrs under serum free condition followed by compound washout and further incubation for 48 hrs in presence of serum by MTT assay. Format: functional, cell-based. In a few lines: as §2
Data set [17] deals with A2058. Nature of the data set: Potency index, ratio of compound IC50 to Daunomycin IC50 for human A2058 cells preincubated for 24 hrs under serum free condition followed by compound washout and further incubation for 48 hrs in presence of serum by MTT assay. The data set is classed as functional.
The test system of data set [18] is PC-3. In words: Potency index, ratio of compound IC50 to Daunomycin IC50 for human PC3 cells preincubated for 24 hrs under serum free condition followed by compound washout and further incubation for 48 hrs in presence of serum by MTT assay. The data set is classed as functional.
For data set [19], the system named is U-87 MG. In words: Cytostatic activity against human U87 cells preincubated for 24 hrs under serum free condition followed by compound washout and further incubation for 48 hrs in presence of serum by MTT assay. The data set is classed as functional, cell-based, U-87MG ATCC. In outline: as §2
The subject of data set [20] is PC-3. Nature of the data set: Cytostatic activity against human PC3 cells preincubated for 24 hrs under serum free condition followed by compound washout and further incubation for 48 hrs in presence of serum by MTT assay. Format: functional, cell-based. In a few lines:
as §2

In data set [21] the test system is HepG2. In words: Potency index, ratio of compound IC50 to Daunomycin IC50 for human HepG2 cells preincubated for 24 hrs under serum free condition followed by compound washout and further incubation for 48 hrs in presence of serum by MTT assay. Format: functional.
Data set [22] in a line: Drug uptake in lysosome of human HT-29 cells assessed as increase in fluorescence at 50 uM after 30 mins by LysoTracker deep red staining based confocal microscopic analysis. The note with it: ht-29, 0.5 h. The data set is classed as ADME, subcellular. In a few lines:
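HT-29 cells were exposed to 50 µM conjugate for 30 min before imaging. Lysosomes were stained with LysoTracker Deep Red and mitochondria with MitoTracker Deep Red. Confocal imaging detected Dau at 550–600 nm.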

Each structure is given as a SMILES string. Where a SMILES comes first, the peptide text is derived from it. The star is where a group is joined. X1 = COc1cccc2c1C(=O)c1c(O)c3c(c(O)c1C2=O)C[C@@](O)(/C(C)=N/OCC(=O)*)C[C@@H]3O[C@H]1C[C@H](N)[C@H](O)[C@H](C)O1

Turning to `COc1cccc2c1C(=O)c1c(O)c3c(c(O)c1C2=O)C[C@@](O)(/C(C)=N/OCC(=O)N[C@@H](CC(C)C)C(=O)N[C@@H](CCCNC(=N)N)C(=O)N[C@@H](CCCNC(=N)N)C(=O)N[C@@H](Cc1ccc(O)cc1)C(=O)N[C@H](C(=O)N[C@@H](Cc1cnc[nH]1)C(=O)N[C@@H](CC(C)C)C(=O)N[C@@H](Cc1ccccc1)C(=O)N[C@@H](Cc1ccc(O)cc1)C(=O)N[C@@H](C)C(=O)N[C@H](C(N)=O)[C@@H](C)O)C(C)C)C[C@@H]3O[C@H]1C[C@H](N)[C@H](O)[C@H](C)O1` (X1-LRRYVHLFYAT-NH2), the “Ratio IC50” value in [1] is listed as 60.1; in data set [2] it was 57.1; in data set [4], 277.3; in data set [11] it was 279.9; in [13], 284.6; in data set [17], 104.5. Besides, the entries for the “Ratio IC50” value in [18] and in data set [21] were 226.7 and 220.2, respectively. In addition, the Activity is listed as 58% in data set [3] and “Non-Toxic” in data set [10]. The Drug metabolism result in data set [5] and in data set [14] was “Metabolite_Detected” in each case. In addition, the concentration for half-maximal inhibition (IC50) in data set [6] amounted to 8.3 µM; in data set [7], 4.3 µM; in data set [8], 11.1 µM; in data set [9], 2.9 µM; in data set [16], 11.3 µM; in data set [19], 6.6 µM. In data set [20], the IC50 is 5.9 µM. Also, the Stability result in [12] is on record as “Stable”. The inhibition in vivo at 38.3 mg/kg in data set [15] was found to be 89%. In addition, the Drug uptake entry in [22] was “Active”.

By IC50 is commonly meant the concentration at which inhibition is half-maximal. What is called inhibition in vivo is the change of the read-out against control, counted positive when it falls.
